Reference: ChEMBL document CHEMBL1123129, “Hypolipidemic activity of indan-1,3-dione derivatives in rodents” (J Med Chem, 1985)

Legend:
[1] = target: T1, Sterol O-acyltransferase 1 (Mus musculus) (UniProt Q61263); assay: In Vivo effect for the hypolipidemic activity on Acyl-COA cholesterol acyltransferase in CF1 mice after 16 days of oral administration at a dose of 10 mg/kg; type: functional, organism-based; set-up: dose 10 mg/kg
T1 sequence (whole entry): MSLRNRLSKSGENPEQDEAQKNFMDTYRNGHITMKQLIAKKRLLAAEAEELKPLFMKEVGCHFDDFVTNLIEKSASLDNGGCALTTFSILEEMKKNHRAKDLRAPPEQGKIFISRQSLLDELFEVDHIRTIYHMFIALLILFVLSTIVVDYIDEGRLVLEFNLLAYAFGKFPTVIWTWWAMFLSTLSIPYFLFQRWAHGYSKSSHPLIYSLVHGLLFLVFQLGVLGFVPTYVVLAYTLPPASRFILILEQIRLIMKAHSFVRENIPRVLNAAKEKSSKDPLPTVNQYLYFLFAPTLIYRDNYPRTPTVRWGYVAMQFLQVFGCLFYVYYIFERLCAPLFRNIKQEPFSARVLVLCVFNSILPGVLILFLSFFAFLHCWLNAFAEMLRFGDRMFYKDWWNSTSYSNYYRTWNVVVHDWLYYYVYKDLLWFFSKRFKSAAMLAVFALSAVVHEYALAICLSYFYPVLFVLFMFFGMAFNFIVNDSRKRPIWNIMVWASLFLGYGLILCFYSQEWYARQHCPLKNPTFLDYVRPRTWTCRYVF
In short: (§1)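 CF1 male mice are dosed orally at 10–60 mg/kg per day for 16 days, with 1% CMC as the control vehicle. Liver is homogenized at 10% in 0.25 M sucrose + 0.001 M EDTA, pH 7.2. Enzymes are assayed by literature methods, with Lowry protein. Activity is given as % of control (X ± SD, N = 6), with p from Student's t test.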

Rattus norvegicus = assay: Compound was evaluated for the hypolipidemic activity at 20 mg/kg per day orally for 14 days on neutral lipid content in rat liver; type: functional; details: route oral
In short: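 Male Sprague–Dawley rats were dosed orally for 14 days. Liver, small intestine and a 24-h fecal collection were lipid-extracted. Extracts were assayed for cholesterol (modified Liebermann–Burchard), triglyceride (enzymatic kit), neutral lipids, phospholipids and protein. Values are % of 1% CMC vehicle control, mean ± SD, N = 6.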

[2] = target: T1, Sterol O-acyltransferase 1 (Mus musculus); assay: In Vitro evaluation for the CF1 liver enzyme activity on Acyl cholesterol acyltransferase at concentration 200 uM; type: functional, tissue-based
In short: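 Liver was taken from CF1 male mice and made into 10% homogenates, which were incubated with test compound at 50, 100 or 200 µM. Each enzyme was assayed by its literature method, and protein was measured by Lowry. N = 6. Activity is expressed as % of untreated control ± SD.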

[3] = target: T2, 3-hydroxy-3-methylglutaryl-coenzyme A reductase (Mus musculus) (UniProt Q01237); assay: In Vivo effect for the hypolipidemic activity on HMG-CoA reductase in CF1 mice after 16 days of oral administration at a dose of 60 mg/kg; type: organism-based; set-up: dose 60 mg/kg; in short: as §1
T2 sequence (whole entry): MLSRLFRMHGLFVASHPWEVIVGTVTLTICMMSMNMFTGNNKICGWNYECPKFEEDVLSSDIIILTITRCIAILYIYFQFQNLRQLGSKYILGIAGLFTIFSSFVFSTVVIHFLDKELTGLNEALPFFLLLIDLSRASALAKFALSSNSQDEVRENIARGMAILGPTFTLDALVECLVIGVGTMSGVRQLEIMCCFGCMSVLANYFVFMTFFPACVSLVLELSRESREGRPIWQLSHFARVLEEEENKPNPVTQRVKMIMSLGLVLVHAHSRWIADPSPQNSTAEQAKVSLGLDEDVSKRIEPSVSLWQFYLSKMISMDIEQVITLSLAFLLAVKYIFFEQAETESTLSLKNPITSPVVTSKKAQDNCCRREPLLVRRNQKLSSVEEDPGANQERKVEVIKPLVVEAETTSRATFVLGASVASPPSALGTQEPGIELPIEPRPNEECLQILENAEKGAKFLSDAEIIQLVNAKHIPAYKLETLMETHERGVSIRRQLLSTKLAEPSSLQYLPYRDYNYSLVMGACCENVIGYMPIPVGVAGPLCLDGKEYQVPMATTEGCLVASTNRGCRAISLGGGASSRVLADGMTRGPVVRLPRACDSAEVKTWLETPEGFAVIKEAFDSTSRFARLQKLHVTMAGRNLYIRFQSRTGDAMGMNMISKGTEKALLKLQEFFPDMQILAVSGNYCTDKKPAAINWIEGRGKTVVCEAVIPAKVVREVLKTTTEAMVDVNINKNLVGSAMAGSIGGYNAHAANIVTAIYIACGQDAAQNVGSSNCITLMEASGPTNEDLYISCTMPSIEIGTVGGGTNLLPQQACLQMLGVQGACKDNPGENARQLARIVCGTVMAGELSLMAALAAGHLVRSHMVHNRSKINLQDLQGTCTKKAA

## COc1ccc(C2C(=O)c3ccccc3C2=O)cc1 [ANISINDIONE]
[1]
  Control: 92%
Rattus norvegicus
  Control: 84%
[2]
  Control: 60%
[3]
  Control: 126%
